Most compounds without a hit are left out; they make up all but 1.7% or so of the library.
core dimer inh = inhibitors of HCV core protein dimerization, primary screen, biochemical, TR-FRET, high-throughput; TR-FRET GST/Flag-core106 dimerization, 1536-well; inhibition, % at 5 µM; 0.33% of 300,000 active; AID 1899, 2009;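 active = inhibition above the mean of all tested compounds plus 3 SD, set per screening campaign, cut at about 45% in these data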
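test system = GST/Flag-tagged HCV core106 proteins | probe or stimulus = Eu donor and XL665 acceptor anti-tag antibodies | times = compound-protein-antibody incubation 4 h at 22.5 °C | signal = TR-FRET, excitation 340 nm, emission 617 and 671 nm | measure = percent inhibition of core106 dimerization signal | controls = wells lacking GST-core106 and wells with excess unlabelled core106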
EBV gp42 block = Epstein-Barr virus gp42 inhibitors, primary screen, biochemical, uHTS, fluorescence polarization. Fluorescence polarization binding assay, mP read-out. inhibition, % (tested at 21.74 µM). Glycoprotein 42 (Epstein-Barr virus (strain AG876)), Q1HVG2. AID 1085, 2008. 0.42% of 220,000 active; in the data active = inhibition above about 50%
EBNA-1 inhibitor = EBNA-1 DNA-binding inhibitors, primary screen, biochemical, fluorescence polarization. 0.34% of 300,000 active. inhibition, % at 14.8 µM; in the data active = inhibition above about 28%
ZTA DNA inh = blocks Epstein-Barr virus ZTA, an EBNA-1 counter-screen | P03206 | ZTA-DNA binding, fluorescence polarization | inhibition, % at 11 µM | 0.15% of 320,000 active | AID 2234; in the data active = inhibition above about 33%
MEX-5 binding = MEX-5 zinc finger RNA-binding disruptors – biochemical, C. elegans, fluorescence polarization, MLPCN library, primary screen | Zinc finger protein mex-5 (Caenorhabditis elegans), Q9XUB2 | MEX-5/FITC-TCR2 RNA binding; stronger effect = lower value | activity score (negative = inhibition of binding), % at 10 µM | 0.38% of 300,000 active | AID 1832, 2009;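 active = inhibition past about -25% in most replicates, and total fluorescence under double the plate's negative control median, limit read from the data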;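 note: 0% = DMSO and -100% = 5 µM competing unlabeled TCR2 RNA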
Target sequence (Q9XUB2 whole entry, looked up): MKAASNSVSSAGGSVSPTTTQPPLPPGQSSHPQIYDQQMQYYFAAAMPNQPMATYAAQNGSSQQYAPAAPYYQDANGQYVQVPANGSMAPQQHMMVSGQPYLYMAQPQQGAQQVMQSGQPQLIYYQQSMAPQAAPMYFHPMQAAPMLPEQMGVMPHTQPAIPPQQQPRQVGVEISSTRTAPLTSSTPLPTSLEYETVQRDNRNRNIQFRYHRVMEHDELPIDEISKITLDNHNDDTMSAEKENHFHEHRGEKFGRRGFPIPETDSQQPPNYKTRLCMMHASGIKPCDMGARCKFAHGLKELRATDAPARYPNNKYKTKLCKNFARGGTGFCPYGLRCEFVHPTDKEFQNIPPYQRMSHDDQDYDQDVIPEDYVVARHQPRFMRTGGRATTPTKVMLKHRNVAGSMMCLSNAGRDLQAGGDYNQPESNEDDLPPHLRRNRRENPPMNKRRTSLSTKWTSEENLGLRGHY
HCV NS3 hel inh = inhibitors of HCV NS3 helicase, primary screen, biochemical, Cy5 molecular beacon fluorescence; Hepatitis C virus NS3 helicase; NS3 helicase DNA unwinding; inhibition, % at 10.9 µM; 0.56% of 290,000 active; AID 1800, 2009;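 active = inhibition above the mean of all tested compounds plus 3 SD, set per campaign, cut at about 35% in these data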;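 note: 0% = DMSO wells and 100% = thioflavine S control wells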
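Material: hepatitis C virus NS3 helicase domain fragment enzyme; measured by: Cy5 fluorescence, 0 and 60 min reads; control set: DMSO and thioflavine S; incubation: 60 min unwinding reaction at 25 °C after ATP addition; read-out basis: % inhibition from 60/0 min fluorescence ratio, DMSO 0%, thioflavine S 100%; repeats: singlicate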
NS3 hel confirm = HCV NS3 helicase inhibitors, retest, confirmation, biochemical, Cy5 molecular beacon fluorescence, triplicate; shares compounds with HCV NS3 hel inh; NS3 helicase DNA unwinding; inhibition, % at 10.9 µM; 31% of 1,600 active;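 active = inhibition above the mean of all tested compounds plus 3 SD, cutoff set per campaign, cut at about 36% in these data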
DNA FID counter = compounds displacing fluorescent DNA intercalator, artefact control for HCV NS3 helicase inhibitor project, biochemical, FID fluorescence, triplicate; shares compounds with HCV NS3 hel inh; DNA fluorescent intercalator displacement; inhibition, % at 7.9 µM; 4% of 1,600 active; in the data active = inhibition above about 37%;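 note: 0% = vehicle and 100% = reference compound; higher means more displacement of ethidium bromide from the DNA hairpin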
DNA FID DR = compounds displacing fluorescent intercalator from DNA, dose response, counter-screen for HCV NS3 helicase inhibitor project, biochemical, fluorescence; fluorescent intercalator displacement from DNA; shares compounds with HCV NS3 hel inh; 120 tested, under 10 active; IC50, µM; AID 2172, 2009; call rule not given here
An asterisk follows results filed as active; nt = not tested or not shown.

SMILES | core dimer inh | EBV gp42 block | EBNA-1 inhibitor | ZTA DNA inh | MEX-5 binding | HCV NS3 hel inh | NS3 hel confirm | DNA FID counter | others
Cc1ccc(C(=O)O)cc1-c1ccc(/C=C2\SC(=O)N(CC(=O)Nc3ccccc3)C2=O)o1 | 12 | 0 | 8 | 8 | -19 | 38* | 78* | 2 | DNA FID DR=>79
Cc1ccccc1CN1CCc2c(OCC(=O)N3CCCc4ccccc43)cccc2C1=O | 11 | 3 | 6 | -4 | -2 | 75* | -12 | -44
CC(=O)c1ccc(NC(=O)CN(C)CC(=O)Nc2cccc(F)c2)cc1 | -2 | 4 | -4 | 16 | -1 | -8 | nt | nt
CCOC(=O)c1cnc2c(C)cc(C)cc2c1NCCCN1CCOCC1 | nt | nt | nt | nt | 2 | 41* | 0 | 77*
C/C(=N\NC(=O)c1cc(O)ccc1O)c1cccc(NC(=O)c2ccc(Cl)cc2)c1 | -10 | nt | 4 | 0 | 0 | 40* | -17 | 11
Cc1[nH]c(C)c(S(=O)(=O)N(C)Cc2ccccc2)c1C(=O)N1CCCC1 | -9 | nt | 0 | 2 | 2 | 2 | nt | nt
COc1ccc(C2/C(=C(\O)c3ccc4c(c3)OCCO4)C(=O)C(=O)N2c2nc(C)c(C(C)=O)s2)cc1 (stereo unspecified) | 0 | nt | -8 | -7 | 4 | 38* | 64* | -11 | DNA FID DR=>79
COc1ccccc1C1C=C(c2ccc(Cl)cc2)Nc2nc(NS(C)(=O)=O)nn21 (stereo unspecified) | 13 | 22 | 10 | -1 | -15 | 13 | nt | nt
CCCCCOc1ccc(/C=c2\sc3nc(=O)c(-c4ccccc4)nn3c2=O)cc1OC | 2 | -5 | 7 | 9 | -31* | 43* | 72* | -20 | DNA FID DR=>79
Cc1ccc2nc3c(cc2c1)CN(Cc1ccco1)C(=NCC1CCCO1)S3 (stereo unspecified) | 10 | 1 | -3 | -1 | -4 | 7 | nt | nt
Cc1ccc(NC(=O)CCS(=O)(=O)c2cccc3nonc23)cc1Cl | -13 | nt | -3 | -4 | 0 | 42* | -11 | 3
CCCCn1c(N)c(N(CCC(C)C)C(=O)c2ccc(N3CCCC3=O)cc2)c(=O)[nH]c1=O | 1 | nt | -6 | -10 | -3 | nt | nt | nt
Cc1nc2ccccc2n1-c1ccccc1 | -3 | -13 | 7 | -2 | 0 | -1 | nt | nt
C/C(CC(=O)NCc1ccco1)=N\NC(=O)c1ccc([N+](=O)[O-])cc1Cl | 0 | nt | 5 | 0 | 1 | 4 | nt | nt
CC(=O)Nc1nc2n(n1)C(c1ccc(F)cc1)C=C(c1ccccc1)N2 (stereo unspecified) | -3 | 33 | -5 | 3 | -17 | -4 | nt | nt
CCCc1nn2c(=O)cc(O)nc2s1 | -14 | -3 | 2 | 11 | -1 | -1 | nt | nt
Cc1nc(-c2ccc(-n3nncc3-c3ccco3)cc2)cs1 | 5 | -5 | 8 | -7 | 0 | 56* | -17 | -22
COc1ccc(-n2nc3ccc(N)cc3n2)cc1Cl | 15 | nt | 1 | -16 | 1 | 37* | -5 | 23
O=C1NC(c2cccs2)Nc2sc3c(c21)CCCC3 (stereo unspecified) | 0 | -16 | 7 | -14 | -1 | 7 | nt | nt
CC(CCc1ccccc1)NC(=O)CCNS(=O)(=O)c1ccccc1 (stereo unspecified) | 1 | nt | 4 | 16 | -1 | nt | nt | nt
CCCCCCc1cc2cc(S(=O)(=O)c3ccc(Cl)cc3)c(=O)oc2cc1O | 4 | -10 | -10 | -27 | -1 | 7 | nt | nt

High-throughput results: PubChem BioAssay, several laboratories
